# Results collected from several papers.
# Protocols differ between the studies behind these lines.
# Target: Bone morphogenetic protein receptor type-1A (BMPR1A, Homo sapiens, UniProt P36894)
SMILES,assay,conditions,remaining binding [%]
O=C(c1ccc(Nc2ncc(Cl)c(-c3ccc(Cl)s3)n2)cc1)N1CCC(N2CCCC2)CC1,"binding, competition with immobilised ligand",1 µM,59
CC1=C(C#N)[C@@H](c2ccc3[nH]nc(C)c3c2)C(C#N)=C(c2ccc(Cl)cc2)N1,"binding, competition with immobilised ligand",1 µM,98.6
C[C@H]1CCN(c2nccc(-c3cnn4ncccc34)n2)C1,binding,1 µM,68
CS(=O)(=O)NCC[C@H](NC(=O)c1cncc2c1cnn2-c1ccc(F)cc1)c1ccnc(S(C)(=O)=O)c1,"binding, competition with immobilised ligand",1 µM,92
O=C(NCCCN1CCOCC1)c1ccc(Nc2nccc(-c3cc4ccccc4s3)n2)cc1,"binding, competition with immobilised ligand",1 µM,78
O=C(NCC1CCOCC1)c1n[nH]cc1NC(=O)c1c(F)cccc1F,"binding, competition with immobilised ligand",1 µM,89
COc1cnc(Nc2cccc(S(N)(=O)=O)c2)nc1N1CCN(c2ccccc2)CC1,"binding, competition with immobilised ligand",1 µM,100
CCN1CCN(Cc2ccc(C(=O)Nc3ccc(C)c(Oc4ccc5c(c4)CC(=O)N5)c3)cc2C(F)(F)F)CC1,"binding, competition with immobilised ligand",1 µM,100
C[C@@H](c1ccc(-n2cnc3c(N)ncnc32)cc1)N1CCc2nn(C)c(Cc3ccccc3)c2C1=O,"binding, competition with immobilised ligand",0.1 µM,100
O=C(c1ccc(Nc2ncc(Cl)c(-c3cc4ccccc4s3)n2)cc1)N1CCC(N2CCCC2)CC1,"binding, competition with immobilised ligand",1 µM,60
N[C@@H]1CCN(c2nccc(-c3cnn4ncccc34)n2)C1,binding,1 µM,100
COc1cnc(Nc2cccc(S(N)(=O)=O)c2)nc1N1CCN(c2ccccc2)C(=O)C1,"binding, competition with immobilised ligand",1 µM,67
C[C@@]1(Cc2ccc(C#N)cc2)C(=O)N(c2cc(Cl)cc(Cl)c2)c2ncc(C(=O)NC3(c4nc(C5CCC5)no4)CC3)n21,"binding, competition with immobilised ligand",1 µM,100
c1cnn2ncc(-c3ccnc(N4CCC45COC5)n3)c2c1,binding,1 µM,88
CC(=O)N1CCC(c2ccc(C(=O)NC(=N)N)cc2C(F)(F)F)CC1,"binding, competition with immobilised ligand",1 µM,100
FC(F)(F)Oc1cccc(-c2cnc3ccc(-c4ccncc4)nn23)c1,"cell-free assay, competition with immobilised ligand",5 µM,81
O=C(NS(=O)(=O)c1ccc(NCC2CCOCC2)c([N+](=O)[O-])c1)c1ccc(N2CCN(Cc3ccc(C(F)(F)F)cc3-c3ccc(Cl)cc3)CC2)cc1Oc1cnc2[nH]ccc2c1,"cell-free assay, competition with immobilised ligand",1 µM,81
CN(CCCC(F)(F)F)c1nccc(-c2cnn3ncccc23)n1,binding,1 µM,83
O=C(O)[C@H]1[C@H](Cn2nnc3ccccc3c2=O)CC[C@@H]1C(=O)c1ccc(OCCC2CCOCC2)cc1,"binding, competition with immobilised ligand",1 µM,61
CN(C)c1ncc(F)c(-c2cnn3ncccc23)n1,binding,1 µM,100
